Measured values reported in paper PMC3920459 (The Journal of organic chemistry, 2013).
Entries after “also recorded” stand apart in the source; their conditions may differ.

Tests used:
BT549, breast carcinoma = experiment: IC50 determination for adherent cells using SRB, BT549; format: cell-based, human; conditions: for IC50: read-out: IC50 BT549, SRB
U-937, lymphoma = experiment: IC50 determination for non-adherent cells using MTS, U-937; format: cell-based, human; conditions: for IC50: read-out: IC50 U-937, MTS
[1] = tested on: A549, non-small cell lung carcinoma; experiment: IC50 determination for adherent cells using SRB, A549; format: cell-based, human; conditions: read-out: IC50 A549, 48-hour exposure
HeLa, cervical carcinoma = experiment: IC50 determination for adherent cells using SRB, HeLa; format: cell-based, human; conditions: read-out: IC50 HeLa, 48-hour exposure
[2] = tested on: IMR90, immortalized lung fibroblasts; experiment: IC50 determination for adherent cells using SRB, IMR90; format: cell-based, human; conditions: read-out: IC50 IMR90, 48-hour exposure, immortalized normal cell line
[3] = tested on: human cell lines U-937, HeLa, A549, BT549, IMR90; experiment: 48-hour cell death panel; format: cell-based; conditions: for activity against the cell lines of Table 3 (in words): 48-hour exposure, concentrations up to 10 μM
Summary of the method: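 Adherent lines seeded at 5,000 (HeLa) or 2,000 (A549, BT549, IMR90) cells/well and attached 2–3 h, in RPMI-1640 or, for IMR90, EMEM, each with 10% FBS. Test compound at 1 nM–10 μM on a half-log scale, in triplicate with 1% DMSO final, for 48 h continuous at 37 °C and 5% CO2. Cells fixed in cold 10% TCA and stained with SRB; dye read at 510 nm. IC50 from ≥3 independent experiments.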

U-937 cells [4] = experiment: Apoptosis with Annexin V-FITC and propidium iodide; format: cell-based, human; conditions: 21 hours; 4× and 6× the 48-hour IC50
CA46, Burkitt’s lymphoma = experiment: IC50 determination using MTS, CA46; format: cell-based, human; conditions: read-out: IC50 CA46, 48-hour
U-937 cells [5] = experiment: Cell cycle arrest in thymidine-synchronized cells; format: cell-based, human; conditions: synchronized U-937 cells, 16 hours
[6] = mice, in vivo; cited from earlier work
[7] = tested on: Daudi, Burkitt’s lymphoma; experiment: IC50 determination using MTS, Daudi; format: cell-based, human; conditions: read-out: IC50 Daudi, 48-hour
[8] = tested on: glycogen synthase kinase-3β; conditions: cited from earlier work
[9] = tested on: HL-60, acute promyelocytic leukemia; experiment: IC50 determination using MTS, HL-60; format: cell-based, human; conditions: read-out: IC50 HL-60, 48-hour
[10] = tested on: CEM, acute lymphoblastic leukemia; experiment: IC50 determination using MTS, CEM; format: cell-based, human; conditions: read-out: IC50 CEM, 48-hour
cells = conditions: cited from earlier work
U-937 cells [11] = experiment: Western blot analysis of procaspase-3 and PARP-1 cleavage; format: cell-based, human; conditions: 24 hours; 2×, 4×, 6× the 48-hour IC50
[12] = tested on: tubulin dynamics in HeLa cells; experiment: Tubulin confocal microscopy; format: cell-based, human; conditions: 16 hours
[13] = tested on: multiple tumor cell lines; conditions: cited from earlier work
anthropods = conditions: cited from earlier work
[14] = tested on: Jurkat, acute T-cell leukemia; experiment: IC50 determination using MTS, Jurkat; format: cell-based, human; conditions: read-out: IC50 Jurkat, 48-hour
human erythrocytes = experiment: Hemolysis assay using human erythrocytes; format: cell-based

Compound	IC50 (BT549, breast carcinoma; 48-hour exposure) [nM]	IC50 (U-937, lymphoma; 48-hour exposure) [nM]	IC50 [1] [nM]	IC50 (HeLa, cervical carcinoma) [nM]	IC50 [2] [nM]	activity against the cell lines of Table 3 (in words) [3]	IC50 (CA46, Burkitt’s lymphoma) [nM]	IC50 [7] [nM]	IC50 [9] [nM]	IC50 [10] [nM]	IC50 [14] [nM]	further results
COC1NC(=O)c2ccc(Br)n2C1Cc1c[nH]c(=O)n1C (single isomer, unassigned; (+)) [(+)-39, (+)-O-methyl-pre-agelastatin A]	> 10000	> 10000	> 10000	> 10000	> 10000	none						
COC1NC(=O)c2ccc(Br)n2C1Cc1c[nH]c(=O)[nH]1 (single isomer, unassigned; (+)) [(+)-53, (+)-O-methyl-pre-agelastatin D]	> 10000	> 10000	> 10000	> 10000	> 10000	none						
CN1C(=O)N[C@H]2[C@@H]3NC(=O)c4ccc(Br)n4[C@@H]3C[C@]21O [(−)-1, (−)-agelastatin A]	278 ± 76	67 ± 3	1050 ± 140	708 ± 90	1110 ± 350	highest potency in all cell lines tested	187 ± 71	20 ± 3	138 ± 66	20 ± 2	74 ± 7	phosphatidylserine exposure / PI inclusion (apoptosis) (U-937 cells [4]): induced dose-dependent apoptosis; cell cycle arrest (U-937 cells [5]): dose-dependent G2/M cell cycle arrest; penetration into CNS compartments [6]: able to penetrate into CNS compartments; inhibition of glycogen synthase kinase-3β [8]: moderately inhibits; cell cycle arrest (cells): arrest in the G2/M-phase of the cell cycle; activation of procaspase-3 to caspase-3 and cleavage of PARP-1 (U-937 cells [11]): induced dose-dependent activation of procaspase-3 to active caspase-3, and cleavage of PARP-1; enhanced activity in BT549 relative to the other cell lines (BT549, breast carcinoma; 48-hour IC50 comparison): 4 ×; enhanced activity in U-937 relative to the other cell lines (U-937, lymphoma; 48-hour IC50 comparison): 20 ×; tubulin fluorescence (tubulin dynamics within cells) [12]: no change in tubulin fluorescence; anti-neoplastic activity against multiple tumor cell lines [13]: modest anti-neoplastic activity; toxicity towards anthropods (anthropods): exhibits toxicity; concentration without effect on normal red blood cells (human erythrocytes; hemolysis after 2 h): > 333 µM; hemolytic activity (nonspecific hemolysis of red blood cells) (human erythrocytes; tested at 333 μM, 2 h): none
CN1C(=O)N[C@@]2(O)[C@@H]3NC(=O)c4ccc(Br)n4[C@@H]3C[C@@]12O [(−)-3, (−)-agelastatin C]	> 10000	> 10000	> 10000	> 10000	> 10000	no activity; also recorded: completely abolishes activity	> 10000	7200 ± 2900	> 10000	2100 ± 1300	5310 ± 350	
O=C1N[C@H]2[C@@H]3NC(=O)c4ccc(Br)n4[C@@H]3C[C@@]2(O)N1 [(−)-4, (−)-agelastatin D]	631 ± 82	240 ± 33	920 ± 160	1000 ± 200	2750 ± 600		460 ± 240	202 ± 15	540 ± 120	74 ± 25	210 ± 63	phosphatidylserine exposure / PI inclusion (apoptosis) (U-937 cells [4]): induced dose-dependent apoptosis; cell cycle arrest (U-937 cells [5]): dose-dependent G2/M cell cycle arrest; activation of procaspase-3 to caspase-3 and cleavage of PARP-1 (U-937 cells [11]): induced dose-dependent activation of procaspase-3 to active caspase-3, and cleavage of PARP-1; activity against BT549 cells (in words) (BT549, breast carcinoma; 48-hour exposure): modest activity; activity against U-937 cells (in words) (U-937, lymphoma; 48-hour exposure): reasonable activity; tubulin fluorescence (tubulin dynamics within cells) [12]: no change in tubulin fluorescence
CO[C@@]12C[C@@H]3[C@@H](NC(=O)c4ccc(Br)n43)[C@@H]1NC(=O)N2C [(−)-5, (−)-agelastatin E]	6900 ± 2500	2560 ± 130	> 10000	8600 ± 810	> 10000	weak activity	2450 ± 950	1410 ± 530	4600 ± 3600	830 ± 370	1500 ± 330	reduction in anticancer potency relative to (−)-agelastatin A (1) ([3]; comparison of 48-hour IC50 values): > 10 fold
O=C1N[C@H]2[C@@H]3NC(=O)c4cc(Br)c(Br)n4[C@@H]3C[C@@]2(O)N1 [(−)-6, (−)-agelastatin F]	> 10000	> 10000	> 10000	> 10000	> 10000	no activity	> 10000	> 10000	> 10000	> 10000	> 10000	
CC(=O)O[C@H]1C(=O)[C@@]2(C)[C@H]([C@H](OC(=O)c3ccccc3)[C@]3(O)C[C@H](OC(=O)[C@H](O)[C@@H](NC(=O)c4ccccc4)c4ccccc4)C(C)=C1C3(C)C)[C@]1(OC(C)=O)CO[C@@H]1C[C@@H]2O [Taxol, reference compound]												tubulin fluorescence (tubulin dynamics within cells) [12]: heightened
(−)-O-methyl-di-epi-agelastatin A [(−)-50]	> 10000	> 10000	> 10000	> 10000	> 10000	none						
(−)-agelastatin B [(−)-2]	4800 ± 1100	1060 ± 160	> 10000	4800 ± 1200	> 10000	weak activity	1070 ± 420	460 ± 280	2400 ± 1000	290 ± 200	750 ± 440	
(−)-dehydroagelastatin A [(−)-51]	> 10000	> 10000	> 10000	> 10000	> 10000	none						
(−)-di-epi-agelastatin C [(−)-52]	> 10000	> 10000	> 10000	> 10000	> 10000	none						
